Assay results reported in ChEMBL document CHEMBL1136012, “Synthesis and structure-activity relationships of novel 7-substituted 1,4-dihydro-4-oxo-1-(2-thiazolyl)-1,8-naphthyridine-3-carboxylic acids as antitumor agents. Part 1” (J Med Chem, 2002).
Converted amounts (≈) assume the structure as drawn.

How the values were obtained:
P388 [1] = test: Cytotoxic activity of compound against Murine P388 Leukemia; assay type: functional, cell-based, Mus musculus
How it was run: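 Murine P388 cells were cultured in EMEM with 10% FBS, 2 mM glutamine, 50 units/mL penicillin and 50 μg/mL streptomycin. They were seeded at (1–2) × 10^4 cells/mL without preincubation and exposed to varying concentrations for 72 h at 37 °C, 5% CO2. MTT was then added for 4 h, formazan dissolved in DMSO and read at 570/690 nm.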

P388 [2] = test: […] antitumor activity of compound against P388 leukemia cells at a dose of 3.13 mg/kg; assay type: functional, Mus musculus
How it was run: (§1)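 In vivo study: BDF1 mice received 10^6 P388 leukemia cells ip as diluted ascites fluid. Test compounds were suspended in 0.4% CMC and given ip on days 1 and 5 after implantation, with seven mice per group. The endpoint is T/C% = median survival time of the treated group / median survival time of controls × 100.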

P388 [3] = test: […] antitumor activity of compound against P388 leukemia cells at a dose of 6.25 mg/kg; assay type: functional, Mus musculus; how it was run: as §1
P388 [4] = test: In vitro antitumor activity of compound against P388 leukemia cells at a dose of […] mg/kg; assay type: functional, Mus musculus; design: concentration or dose not given beside the values
P388 [5] = test: […] antitumor activity of compound against P388 leukemia cells at a dose of 50 mg/kg; assay type: functional, Mus musculus; how it was run: as §1
[6] = Cytotoxic activity of compound against AZ-521 stomach human tumor cell line; assay type: functional
How it was run: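 AZ-521 cells were grown in EMEM with 10% FBS, 2 mM glutamine and NEAA. They were plated at (1–2) × 10^4 cells/mL and preincubated for 24 h, then treated with a range of concentrations for 72 h at 37 °C, 5% CO2. After a 4 h MTT step, the formazan was dissolved in DMSO and read at 570 nm (reference 690 nm).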

[7] = Cytotoxic activity of compound against SCaBER bladder squamous human tumor cell line; assay type: functional, cell-based
How it was run: (§2)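 Cells were kept in EMEM with 10% FBS, 2 mM glutamine, NEAA and 1 mM sodium pyruvate. They were seeded at (1–2) × 10^4 cells/mL and preincubated for 24 h. They were then exposed to graded concentrations for 72 h at 37 °C in 5% CO2. MTT was added for a further 4 h and the formazan dissolved in DMSO, with absorbance at 570/690 nm.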

A-427 = test: Cytotoxic activity of compound against A-427 lung human tumor cell line; assay type: functional, cell-based; how it was run: as §2
SK-OV-3 = test: Cytotoxic activity of compound against SK-OV-3 ovary human tumor cell line; assay type: functional, cell-based; settings: SK-OV-3, Female gonad
How it was run: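 SK-OV-3 cells were maintained in McCoy's 5A with 15% FBS. After seeding at (1–2) × 10^4 cells/mL and 24 h preincubation, wells received graded concentrations for 72 h at 37 °C, 5% CO2. A 4 h MTT incubation followed, with DMSO solubilization and absorbance at 570/690 nm.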

G-361 = test: Cytotoxic activity of compound against G-361 melanoma human tumor cell line; assay type: functional, cell-based
How it was run: (§3)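 Culture was in McCoy's 5A with 10% FBS. Cells were seeded at (1–2) × 10^4 cells/mL, preincubated for 24 h, then incubated with various concentrations for 72 h at 37 °C under 5% CO2. MTT was added for 4 h and the formazan dissolved in DMSO, with A570 read against 690 nm.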

HT-29 = test: Cytotoxic activity of compound against HT-29 colon human tumor cell line; assay type: functional, cell-based; how it was run: as §3
[8] = Mus musculus, P388, read-out: IC50

Row | Compound | IC50 (P388 [1]; [8]) | other results
1 | CO[C@H]1CN(c2nc3c(cc2F)c(=O)c(C(=O)O)cn3-c2nccs2)C[C@@H]1N.Cl (stereo in doubt; (S,S)-43j) |  | IC50 (P388 [1]; p388): 0.023 µg/mL
2 | Cl.NC1CCN(c2cc3c(cc2F)c(=O)c(C(=O)O)cn3-c2nccs2)C1 (configuration not stated) | > 10 µg/mL | 
3 | Cl.NCC1CN(c2nc3c(cc2F)c(=O)c(C(=O)O)cn3-c2nccs2)C[C@H]1Cl (some centres not stated) | 0.156 µg/mL | 
4 | Cl.NC1CCN(c2nc3c(cc2F)c(=O)c(C(=O)O)cn3C2CC2)C1 (configuration not stated) | 7.9 µg/mL | 
5 | COc1cccc2c1C(=O)c1c(O)c3c(c(O)c1C2=O)C[C@@](O)(C(=O)CO)C[C@@H]3O[C@H]1C[C@H](N)[C@H](O)[C@H](C)O1 [DOXORUBICIN] | 0.004 µg/mL (≈ 7.36 nM) | T/C (P388 [2]): 235%; T/C (P388 [3]): 293%
6 | Cc1cc(-n2cc(C(=O)O)c(=O)c3cc(F)c(N4CCC(N)C4)nc32)on1.Cl (configuration not stated) | 0.58 µg/mL | 
7 | Cl.NCC1CN(c2nc3c(cc2F)c(=O)c(C(=O)O)cn3-c2nccs2)CCO1 (configuration not stated) | 1.73 µg/mL | 
8 | Cl.N[C@@H]1CCN(c2nc3c(cc2F)c(=O)c(C(=O)O)cn3-c2nccs2)C1 | 0.016 µg/mL | 
9 | Cl.NC1(CO)CCN(c2nc3c(cc2F)c(=O)c(C(=O)O)cn3-c2nccs2)C1 (configuration not stated) | 0.084 µg/mL | 
10 | C[C@@H]1CN(c2nc3c(cc2F)c(=O)c(C(=O)O)cn3-c2nccs2)C[C@@H]1N.Cl | 0.057 µg/mL | 
11 | CISPLATIN |  | IC50 (P388 [1]; p388): 0.011 µg/mL
12 | Cl.O=C(O)c1cn(-c2nccs2)c2nc(-n3ccnc3)c(F)cc2c1=O | > 10 µg/mL | 
13 | CC1(N)CCN(c2nc3c(cc2F)c(=O)c(C(=O)O)cn3-c2nccs2)C1.Cl (configuration not stated) | 0.026 µg/mL | T/C (P388 [4]): 213%; T/C (P388 [2]): 138%; T/C (P388 [5]): >375%
14 | Cc1csc(-n2cc(C(=O)O)c(=O)c3cc(F)c(N4CCC(N)C4)nc32)n1.Cl (configuration not stated) | 0.051 µg/mL | 
15 | Cl.O=C(O)c1cn(-c2nccs2)c2nc(N3CCSCC3)c(F)cc2c1=O | 1.74 µg/mL | 
16 | Cl.NC1CCN(c2nc3c(cc2F)c(=O)c(C(=O)O)cn3-c2nc(-c3ccccc3)cs2)C1 (configuration not stated) | 0.052 µg/mL | 
17 | Cl.NC1CCN(c2nc3c(cc2F)c(=O)c(C(=O)O)cn3-c2ncc(Br)s2)C1 (configuration not stated) | 0.085 µg/mL | 
18 | Cl.NC1CCN(c2nc3c(cc2F)c(=O)c(C(=O)O)cn3-c2ccno2)C1 (configuration not stated) | 9.4 µg/mL | 
19 | Cl.O=C(O)c1cn(-c2nccs2)c2nc(N3C[C@@H]4CCCN[C@@H]4C3)c(F)cc2c1=O | 0.304 µg/mL | 
20 | Cl.NC1CCN(c2nc3c(cc2F)c(=O)c(C(=O)O)cn3-c2nc3ccccc3s2)C1 (configuration not stated) | 0.049 µg/mL | 
21 | Cl.NC1C=CC[C@H]2CN(c3nc4c(cc3F)c(=O)c(C(=O)O)cn4-c3nccs3)C[C@@H]12 (some centres not stated) | 0.15 µg/mL | 
22 | CC(C)(C)c1csc(-n2cc(C(=O)O)c(=O)c3cc(F)c(N4CCC(N)C4)nc32)n1.Cl (configuration not stated) | 0.88 µg/mL | 
23 | Cl.O=C(O)c1cn(-c2nccs2)c2nc(N3CC[C@@H](O)C3)c(F)cc2c1=O | 0.065 µg/mL | 
24 | Cl.NCC1=CCN(c2nc3c(cc2F)c(=O)c(C(=O)O)cn3-c2nccs2)C1 | 0.084 µg/mL | 
25 | Cl.O=C(O)c1cn(-c2nccs2)c2nc(N3CC[C@H](O)C3)c(F)cc2c1=O | 0.02 µg/mL | 
26 | CN(C)C1CCN(c2nc3c(cc2F)c(=O)c(C(=O)O)cn3-c2nccs2)C1.Cl (configuration not stated) | 0.057 µg/mL | T/C (P388 [4]): 175%; T/C (P388 [2]): 138%; T/C (P388 [5]): 225%
27 | CO[C@@H]1CN(c2nc3c(cc2F)c(=O)c(C(=O)O)cn3-c2nccs2)C[C@@H]1N.Cl | 0.084 µg/mL | 
28 | Cl.NC1CCN(c2nc3c(cc2F)c(=O)c(C(=O)O)nn3-c2nccs2)C1 (configuration not stated) | > 10 µg/mL | 
29 | CO[C@H]1CN(c2nc3c(cc2F)c(=O)c(C(=O)O)cn3-c2nccs2)C[C@@H]1N.Cl (stereo in doubt; 43j) | 0.038 µg/mL | IC50 [6]: 0.58 µg/mL; IC50 [7]: 0.78 µg/mL; T/C (P388 [4]): 238%; IC50 (A-427): 0.42 µg/mL; IC50 (SK-OV-3): 1.1 µg/mL; IC50 (G-361): 0.4 µg/mL; IC50 (HT-29): 2.1 µg/mL; T/C (P388 [2]): 138%; T/C (P388 [5]): >375%
30 | Cl.NC1CCN(c2nc3c(cc2F)c(=O)c(C(=O)O)cn3-c2ncc(Cl)s2)C1 (configuration not stated) | 0.094 µg/mL | 
